High-throughput results deposited in PubChem BioAssay by several laboratories.
HTR2A ag: activates the mouse 5-HT2A serotonin receptor; CHO-K1 mHTR2A beta-arrestin complementation, luminescence; percent of 30 µM serotonin response; activation, % at 7.6 µM; 360,000 tested, 0.66% active; AID 624169;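 active = activation above a run cutoff, the mean activation of all tested compounds plus 3 SD, cut at about 14% in these data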;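 note: 0% = plate median of compound wells and 100% = 30 µM serotonin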
PREPL inh: inhibitors of human prolyl oligopeptidase-like enzyme PREPL; Q4J6C6; recombinant PREPL, fluorescence polarization activity-based probe; inhibition, % at 5.96 µM; 320,000 tested, 0.68% active; AID 2751; in the data active = inhibition above about 43%;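 note: 0% = enzyme with DMSO and 100% = wells lacking enzyme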
Target sequence (Q4J6C6 whole entry, looked up): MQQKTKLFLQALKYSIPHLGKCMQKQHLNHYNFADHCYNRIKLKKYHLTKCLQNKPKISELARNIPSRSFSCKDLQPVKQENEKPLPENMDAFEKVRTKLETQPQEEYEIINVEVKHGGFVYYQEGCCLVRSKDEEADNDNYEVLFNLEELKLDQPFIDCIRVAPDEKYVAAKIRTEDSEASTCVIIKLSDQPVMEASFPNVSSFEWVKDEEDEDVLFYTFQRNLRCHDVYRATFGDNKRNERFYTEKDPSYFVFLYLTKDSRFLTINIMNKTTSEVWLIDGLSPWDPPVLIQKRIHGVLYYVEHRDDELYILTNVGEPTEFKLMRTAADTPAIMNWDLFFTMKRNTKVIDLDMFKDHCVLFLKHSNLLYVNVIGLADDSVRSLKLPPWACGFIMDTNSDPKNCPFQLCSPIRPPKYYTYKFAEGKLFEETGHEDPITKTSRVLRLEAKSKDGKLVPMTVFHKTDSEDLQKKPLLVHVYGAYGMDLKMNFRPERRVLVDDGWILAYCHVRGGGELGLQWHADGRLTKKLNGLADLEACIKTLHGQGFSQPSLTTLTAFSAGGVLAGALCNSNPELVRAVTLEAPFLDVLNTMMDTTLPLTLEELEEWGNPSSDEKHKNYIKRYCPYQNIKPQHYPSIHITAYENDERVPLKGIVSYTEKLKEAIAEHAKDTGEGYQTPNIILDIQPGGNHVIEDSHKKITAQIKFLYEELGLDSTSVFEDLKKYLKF
MC4R barr agon: agonists of human melanocortin 4 receptor (MC4R) beta-arrestin; P32245; 360,000 tested, 0.98% active; activation, % at 8.9 µM; U2OS MC4R beta-arrestin complementation, luminescence; percent of melanotan II response, DMSO zero;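 active = activation above a per-plate cutoff, the mean activation of sample wells on that plate plus 3 SD, cut at about 8% in these data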
Hep lipid drop: modulators of hepatic lipid droplet formation | inhibition, % at 6.5 µM | AML12 mouse hepatocytes, oleate lipid droplets, BODIPY imaging | 240,000 tested, 0.4% active;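 active = lipid droplet intensity inhibited by at least 50%, with more than 500 cells counted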
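Assay system: AML12 hepatocytes (mouse) / Also added: 100 µM oleic acid challenge / Times: overnight treatment with compound plus oleate / Detection: high-content imaging of BODIPY-stained droplets and DAPI nuclei / Evaluation: % inhibition of lipid droplet signal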
MC4R antagonist: human MC4R antagonism in cAMP assay; MC4R-expressing cells, MTII-stimulated cAMP, LANCE TR-FRET; inhibition, % at 6.5 µM; 360,000 tested, 0.48% active; AID 540295;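 active = inhibition above its plate's cutoff, the mean of tested wells on that plate plus 3 SD, cut at about 29% in these data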;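 note: 0% = Melanotan II alone and 100% = Melanotan II plus saturating MCL0020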
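Assay system: U2OS cells stably expressing human melanocortin 4 receptor (MC4R) / Dosing: 6.5 µM / Timing: compound 30 min, challenge 1 h, detection 1 h / Measured by: Eu-cAMP/anti-cAMP TR-FRET, emission 671 nm / Replicates: singlicate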
NTR1 ag: agonists of human neurotensin receptor NTR1; P30989; NTR1-U2OS beta-arrestin-GFP spot imaging, agonist mode; activation, % at 20 µM; 330,000 tested, 0.17% active; AID 493036;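 active = activation at or above 40% of the spot to cytoplasm intensity ratio, with at least 20 cells analyzed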;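 note: 0% = DMSO without peptide and 100% = 100 nM NTR1 peptide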
Numbers without * were called inactive; u = inconclusive; x = no result given. Rows were chosen to be rich in hits. Some 2.7% of all compounds tested hit in one or more screens of this group.

SMILES	HTR2A ag	PREPL inh	MC4R barr agon	Hep lipid drop	MC4R antagonist	NTR1 ag
Cc1cccn2c(=O)c(C(=O)NCCCN3CC(C)CC(C)C3)c(O)nc12 (configuration not stated)	0	0	-3	x	9	-1
Cc1ccc(C)c(N2CCN(C(=O)CCCn3ncn4c(cc5occc54)c3=O)CC2)c1	-1	6	2	13	-3	2
COc1cc2c(cc1OC)-c1cc(NC3CCCC3)nc(=O)n1CC2	-2	5	-1	x	-3	5
COCCCNC(=O)Cc1c(C)c2c(cc(C)c3c(C(C)(C)C)coc32)oc1=O	12	25	3	-134	12	7
O=C1NC[C@@H](Cc2ccc(O)cc2)N(CCCCC2CCCCC2)C1=O	2	x	x	x	x	x
COc1ccc(Cc2nnc(NC(=O)CSc3ccc(C)cc3)s2)cc1	1	-4	8	-1	3	4
CCCC(=O)OC/C(O)=C(\C#N)c1nc2ccccc2[nH]1	2	3	-3	0	15	-2
COC(=O)C1=C(C)N(Cc2ccccc2)C(=NCCc2c[nH]c3ccccc23)N[C@H]1c1cccc(F)c1	-11	-1	8.2*	x	1	10
COc1ccc(/C=C2\SC(N3CCCCC3)=NC2=O)cc1OC	-4	14	-2	x	1	4
COc1cc(/C=C2\CCC/C(=C\c3ccc(O)c(OC)c3)C2=O)ccc1O	-5	11	30*	10	13	56*
CCOc1c2ccc(C(=O)NCc3ccc(OC(F)(F)F)cc3)cc2nn1CC	1	13	-1	x	4	1
CS(=O)(=O)c1ccc(C(=O)OC2CCOC2=O)cc1[N+](=O)[O-] (configuration not stated)	4	7	-3	3	32*	1
O=C(CSc1nnc(-c2ccc(Br)cc2)o1)Nc1cccc2ccccc12	5	2	9.1*	10	5	0
O=C(Nc1cccc([N+](=O)[O-])c1)c1ccc(CSc2ccccc2)cc1	-11	2	15*	x	4	3
O=C(Nc1ncc(Cc2ccc(SC(F)F)cc2)s1)c1ccc(OC(F)F)cc1	-4	-7	33*	u	11	6
O=C(NCCN1CCN(c2ccccc2)CC1)C1CCCN(S(=O)(=O)c2cnc[nH]2)C1 (configuration not stated)	30*	17	-1	x	-2	-4
COc1ccc(-c2c(C)nc(N)nc2-c2ccc(OC)cc2O)cc1	-1	x	0	13	-2	1
O=C(c1ccc(Cl)cc1)c1cnc(-c2ccccc2)s1	1	x	-2	x	4	x
CN1C2CCC1CC(NC(=O)CSCc1ccc(Cl)cc1Cl)C2 (configuration not stated)	-5	24	2	1	3	-2
CC1(c2nnc(-c3cccc(Cl)c3)o2)CC(c2ccc(Br)cc2)=NO1 (configuration not stated)	2	-29	-1	x	-2	6
CCC(NC(=O)c1cc(COc2ccc(F)cc2Cl)on1)c1ccncc1 (configuration not stated)	-1	x	4	1	-4	1
COC(=O)c1ccccc1C(=O)c1cccc2ccccc12	-4	-14	-1	-12	5	1
O=C1Nc2c(Cl)cc(Cl)cc2C1=O	5	x	-2	x	-25	x
Cc1ccc(Nc2nc(-c3sc(N)nc3C)cs2)cc1	0	x	2	-7	-1	3
OCCN1CCN(C2Cc3cc(Cl)ccc3Sc3ccc(Cl)cc32)CC1 (configuration not stated) (tested in a mixture with another compound)	-10	1	9.3*	-2	2	10
SMILES	HTR2A ag	PREPL inh	MC4R barr agon	Hep lipid drop	MC4R antagonist	NTR1 ag
COc1cc2nc3n(c(=O)c2cc1OC)-c1ncccc1C(=O)NC3Cc1ccccc1 (configuration not stated)	5	x	-1	x	-1	x
CC1(c2ccccc2)CC(C)(C)N2C(=O)C3(C(C#N)=C(N)Oc4cc(O)ccc43)c3cccc1c32 (configuration not stated)	34*	3	6	20	16	37
COc1ccc(-c2nnc3sc(COc4ccc(C)cc4)nn23)cc1	6	0	7	x	29*	1
O=C(CN(CCc1ccccc1)S(=O)(=O)c1ccc(Br)cc1)N/N=C/c1ccc2c(c1)OCO2	4	-3	8.5*	-6	12	26
COc1ccc(CNC[C@@H](CCCCN(C)Cc2ccc(OC)cc2)N2C[C@H](c3ccccc3)N(CCc3ccc(Cl)c(Cl)c3)C(=O)C2=O)cc1	-2	42	25*	-12	30*	22
COc1cccc(OCCOc2c(OC)cccc2OC)c1	2	-7	1	-2	-5	0
O=S(=O)(NN=C1CCCCCC1)c1ccc(Cl)cc1	0	-20	-1	-5	-1	1
O=C(c1ccccn1)N(c1ccccc1)C1(C(=O)NC2CCCCC2)CCCCC1	2	9	-2	-2	1	0
COc1ccccc1C(=O)NC(=S)Nc1ccc(Cc2ccncc2)cc1	-9	-5	13*	x	15	4
COc1ccc2cc3cc(C(=O)Nc4ccccc4N4CCN(C)CC4)oc3nc2c1	16*	-55	-2	x	-2	10
CN1Cc2c(N3CCOCC3)nc3sc(C(=O)c4ccc(Br)cc4)c(N)c3c2CC1(C)C	-5	68*	7	25	10	8
Nc1c(C(=O)O)sc2nc3c(cc12)CCCC3	6	10	-2	0	-6	-1
CNC[C@H](CC1CCCCC1)NC[C@H](Cc1ccccc1)NCCC12CC3CC(CC(C3)C1)C2	3	5	26*	22	27	5
Cc1nn(Cc2ccccc2Cl)c(C)c1NC(=O)c1cc(-c2ccc(F)cc2)on1	1	4	8.9*	-1	16	9
CN(c1ccccc1)S(=O)(=O)c1cccc(NC(=O)CN2C(=O)NC3(CCCCC3)C2=O)c1	5	68*	0	x	8	0
O=C(COC(=O)[C@H](Cc1ccccc1)NC(=O)c1cccs1)NC1CC1	-2	12	-1	-10	21	1
CCOc1ccc2noc3c2c1C(=O)c1ccccc1-3	0	23	-1	-13	-1	-1
CN1CCC(Oc2ccc(Sc3ccccc3)cc2)CC1	-5	5	0	0	-1	1
COc1cccc(C2=CC(c3ccc(N(C)C)cc3)n3ncnc3N2)c1 (configuration not stated)	x	63*	x	x	x	-2
NC1=NC[C@H](CC2CCCCC2)N1CCc1cc(C(F)(F)F)cc(C(F)(F)F)c1	-5	17	9.3*	-4	10	6
CC(=O)c1ccc(S(=O)(=O)NCCC(=O)NC(C)c2ccncc2)cc1 (configuration not stated)	5	4	0	x	2	1
COCCCNCCCOc1ccc(Cl)cc1C(C)(C)C	-3	4	10*	-6	-2	-3
COc1ccc(CNC(=O)c2cc3c(C)nc4ccccc4c3o2)c(OC)c1	6	-15	8.6*	x	6	2
N#CC1(NC(=O)COc2ccc(S(=O)(=O)N3CCCC3)cc2[N+](=O)[O-])CCCCC1	0	7	-4	x	-9	-1
